# MT1-MMP act inh = MT1-MMP (human) activation inhibition. HT1080 RFP-PRO-GFP cells, GFP/RFP ratio fluorescence, overnight; percent of plate control window, DMSO zero. actives 0.061% (n = 360,000). GFP/RFP ratio change, % at 20 µM. P50281;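 active = GFP/RFP ratio change of at least 30% with cell ATP level not reduced by more than half and red fluorescence within 50% of control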
#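 Assay system: HT1080 cells carrying an RFP-PRO-GFP reporter | Dosing: Single dose of 20 µM compound, 1% DMSO final | Incubation: Cells overnight before dosing, compound overnight, 37 °C, 5% CO2 | Evaluation: GFP/RFP fluorescence ratio | Control set: DMSO and RFP-L50D-GFP cell wells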
# DAGLB inhibitor = diacylglycerol lipase beta (human) inhibition; inhibition, % at 5.17 µM; Q8NCG7; AID 504411; actives 0.059% (n = 340,000); HEK293T DAGLB membrane lysate, EnzChek fluorogenic substrate; in the data active = inhibition above about 34%;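 note: 0% = enzyme with vehicle and 100% = wells lacking enzyme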
# Target sequence (Q8NCG7 whole entry, looked up): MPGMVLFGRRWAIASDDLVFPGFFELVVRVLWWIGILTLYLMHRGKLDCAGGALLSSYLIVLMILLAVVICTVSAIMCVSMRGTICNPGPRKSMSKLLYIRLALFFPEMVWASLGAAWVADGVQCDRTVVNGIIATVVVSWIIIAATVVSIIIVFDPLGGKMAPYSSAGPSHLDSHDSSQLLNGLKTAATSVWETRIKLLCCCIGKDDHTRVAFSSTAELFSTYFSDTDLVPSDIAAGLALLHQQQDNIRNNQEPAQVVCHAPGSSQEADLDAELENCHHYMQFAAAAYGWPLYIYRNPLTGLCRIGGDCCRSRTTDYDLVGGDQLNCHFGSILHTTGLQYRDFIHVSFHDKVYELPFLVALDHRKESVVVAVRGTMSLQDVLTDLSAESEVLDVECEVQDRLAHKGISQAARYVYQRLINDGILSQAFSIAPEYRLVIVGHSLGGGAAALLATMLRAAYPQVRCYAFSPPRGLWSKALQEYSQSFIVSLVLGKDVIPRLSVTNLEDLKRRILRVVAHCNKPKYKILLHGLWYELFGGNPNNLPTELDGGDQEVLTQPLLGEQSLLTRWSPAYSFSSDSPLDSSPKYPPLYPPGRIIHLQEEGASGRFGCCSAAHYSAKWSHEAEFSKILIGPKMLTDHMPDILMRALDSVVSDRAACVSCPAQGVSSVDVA
# VLA-4 inh = inhibition in a human VLA-4 binding assay; P13612; VLA-4 expressing cells, ligand binding flow cytometry; inhibition, % (about 7 µM as worked out from the volumes in the protocol); actives 0.2% (n = 330,000); AID 2557; in the data active = inhibition above about 50%
# FGF22 binding = shifts melting point of recombinant human FGF22. activity (Tm shift, normalised), % at 9.99 µM. AID 651658. actives 1.5% (n = 340,000). recombinant FGF22 thermal shift, SYPRO orange fluorescence; percent of sucrose octasulfate shift, DMSO zero. Q9HCT0;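 active = mean Tm shift, scaled 0 neutral to 100 positive control, at about 1.3% or above, every replicate too, limit read from the data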
# ABCB6 inh MLPCN = blocks the human ABCB6 transporter; fluorescence ratio to DMSO, % at 10 µM; Q9NP58; actives 0.19% (n = 360,000); K562-ABCB6 porphyrin accumulation, flow cytometry, 1 h; stronger effect = lower value;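 active = fluorescence ratio to DMSO below 75%, the collection mean minus 3 SD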;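 note: signal is porphyrin accumulated inside mitochondria; 100% equals median channel fluorescence of DMSO control wells; lower ratio means ABCB6 inhibition with less porphyrin fluorescence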
# Exocytosis inh = lytic granule exocytosis inhibition; TALL-104 LAMP-1 surface exposure, flow cytometry; cells stimulated with thapsigargin and PMA; inhibition, % at 10 µM; actives 0.66% (n = 360,000); AID 651702;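 active = inhibition above about 55%, limit read from the data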
# VLA-4 mod pick = confirmation of allosteric modulators of human VLA-4 integrin. shares compounds with VLA-4 inh. U937 cells, HUTS-21 LIBS mAb binding, flow cytometry; LDV ligand present at threefold Kd. inhibition, % at 6.7 µM. actives 2% (n = 1,300); in the data active = inhibition above about 40%;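 note: 0% = ligand without compound and 100% = no ligand background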
# Numbers without * were called inactive; · = no result shown. In the library only some 2% were active in any assay of this set; here they are far more common.
SMILES,MT1-MMP act inh,DAGLB inhibitor,VLA-4 inh,FGF22 binding,ABCB6 inh MLPCN,Exocytosis inh,VLA-4 mod pick
COc1ccc(S(=O)(=O)Nc2ccc3c(c2)[C@H]2C[C@H](CC(=O)O)O[C@H](CO)[C@H]2O3)cc1,·,·,·,0,·,·,·
CCCCNC(=O)Cn1c(=O)oc2cc(S(=O)(=O)N3CC(C)CC(C)C3)ccc21 (stereo not given),10,1,-10,0,96,2,-4
COCC(=O)Nc1ccc2c(c1)C(=O)N(C)[C@H]1CC[C@@H](CC(=O)Nc3ccccc3)O[C@H]1CO2,·,·,·,0,·,·,·
CC(C)NC(=O)N(C)C[C@H]1Oc2c(NC(=O)NC3CCCCC3)cccc2C(=O)N([C@@H](C)CO)C[C@H]1C,·,·,·,0,·,·,·
C[C@@H]1CN([C@@H](C)CO)C(=O)c2cc(NC(=O)CCC(F)(F)F)ccc2O[C@H]1CN(C)S(=O)(=O)c1cn(C)cn1,·,·,·,0,·,·,·
COc1c(C(=O)Nc2c(C)n(C)n(-c3ccccc3)c2=O)ccc2ccccc12,1,-2,-1,·,100,-4,0
Oc1ccc(C=Nc2ccc(N3CCOCC3)cc2)c(O)c1,0,5,-1,·,91,-3,·
COc1cc(N)c(Cl)cc1C(=O)OCC(=O)NCC1CCCCC1,3,0,11,0,94,1,5
CCOC(=O)c1c(C)[nH]c(C(=O)COC(=O)CSC)c1C,2,1,91*,·,108,-1,-7
CC(=O)Nc1ccc(S(=O)(=O)Nc2nccc(C)n2)cc1,1,0,-10,0,104,-2,-3
O=C1Nc2ccc(F)cc2C12OCCO2,1,-3,51*,0,87,-6,0
Cc1ccc(/C=N/NC(=O)c2ccc(N(C)S(=O)(=O)c3ccccc3)cc2)cc1,0,-3,7,0,97,-17,·
CC=Cc1ccc2n(c1=O)C[C@H]1[C@H](CO)[C@@H](C(=O)NCC)[C@@H]2N1C(C)=O (mixture of isomers),·,·,·,0,·,·,·
C[C@H]1CN([C@@H](C)CO)C(=O)c2cc(C#Cc3cccnc3)cnc2O[C@H]1CN(C)Cc1ccccc1,·,·,·,0,·,·,·
CCOC(=O)c1[nH]c(C)c(C(=O)OCC(=O)N2CCCCC2C)c1C (stereo not given),2,2,61*,·,102,-1,16
CO[C@H]1CN(C)C(=O)c2cc(NS(=O)(=O)c3ccccc3)ccc2OC[C@@H](C)N(C(=O)NC(C)C)C[C@H]1C,·,·,·,0,·,·,·
O=C(O)CCn1nnc2ccccc21,3,-1,-3,0,94,-10,·
CNC[C@H]1OCCCC[C@@H](C)Oc2ccc(NC(=O)C3CCCCC3)cc2C(=O)N([C@@H](C)CO)C[C@H]1C,·,·,·,0,·,·,·
Nc1ccc2c3c(cccc13)-c1ccccc1-2,-113,-152,·,0,784,0,·
COCCOC(=O)N1C(=O)[C@@]2(c3cc(C#Cc4ccc(OC)cc4)ccc31)[C@H](C(=O)NC[C@H](O)c1ccccc1)[C@H]1C(=O)O[C@H](c3ccccc3)[C@H](c3ccccc3)N1[C@@H]2c1ccc(O)cc1,·,·,·,0,·,·,·
O=C(Nc1ccccc1Cl)Nc1ccccc1Cl,4,-4,15,0,96,-2,5
Cc1noc(C)c1S(=O)(=O)Nc1cccc2c1O[C@@H](CN(C)Cc1ccncc1)[C@@H](C)CN([C@H](C)CO)C2=O,·,·,·,0,·,·,·
CCN(CC)S(=O)(=O)c1ccc(C(=O)NNC(=O)c2cccs2)cc1,-1,0,-6,·,96,-6,·
CCCc1cc(=O)[nH]c(SCC(=O)Nc2nc3ccc(OCC)cc3s2)n1,0,2,51*,·,91,0,6
CC(=O)Nc1ccc(S(=O)(=O)N2CCN(c3cc(C)ccc3C)CC2)cc1,-5,-1,-8,0,102,2,·
SMILES,MT1-MMP act inh,DAGLB inhibitor,VLA-4 inh,FGF22 binding,ABCB6 inh MLPCN,Exocytosis inh,VLA-4 mod pick
CCN(CC)CCOC(=O)c1ccc(N/C=C(/C#N)c2nc(-c3ccc4c(c3)OCO4)cs2)cc1,5,-2,1,0,161,24,·
CCCNC(=O)N1CC2(CCN(CC3CCOCC3)CC2)c2c(n(C)c3cc(OC)ccc23)[C@@H]1CO,·,·,·,0,·,·,·
CCOC(=O)c1c(NC2=NS(=O)(=O)c3ccccc32)sc2c1CCCCC2,1,1,19,1,90,-1,·
c1ccc(-c2ccnc3ncnn23)nc1,4,2,13,·,103,1,·
COc1ccc(C(=O)C2CCCN(Cc3cnc(N4CCOCC4)s3)C2)c(OC)c1 (stereo not given),1,0,3,0,81,-3,·
COCC#Cc1cnc2c(c1)C(=O)N([C@H](C)CO)C[C@H](C)[C@@H](CN(C)C(=O)Nc1ccccc1F)O2,·,·,·,0,·,·,·
Cc1c(C(=O)Nc2ccc(Oc3ccccc3)cc2)sc2nc3n(c(=O)c12)CCC3,-6,2,0,·,84,1,·
CCOC(=O)CSc1ccc2nnc(-c3cccnc3)n2n1,0,1,-24,0,96,1,9
Cc1ccc2c(c1)c1c(n2CC(O)CNC2CCCCC2)CCCC1 (stereo not given),-6,2,52*,0,105,2,18
O=C(COC(=O)c1ccccc1Br)NCC1CCCCC1,0,·,1,·,99,-2,-22
CCOC(=O)c1c(-c2ccccc2)csc1NC(=O)CCN1C(=O)c2ccccc2C1=O,-2,0,43,0,102,4,9
COC(=O)[C@H]1[C@H](CO)[C@H]2Cn3c(ccc(-c4cccc(F)c4)c3=O)[C@H]2N1S(C)(=O)=O,·,·,·,0,·,·,·
C[C@H]1CN([C@@H](C)CO)C(=O)Cc2cc(NC(=O)Cn3cnnn3)ccc2O[C@H]1CN(C)Cc1ccccc1,·,·,·,0,·,·,·
C[C@H]1CN([C@@H](C)CO)S(=O)(=O)c2ccc(C#CC3CC3)cc2O[C@@H]1CN(C)Cc1ccc(F)cc1,·,·,·,0,·,·,·
COc1ccc(C(=O)Nc2nncs2)cc1S(=O)(=O)N1CCOCC1,1,0,59*,0,97,-18,-3
CN(CC(=O)NCc1ccc2c(c1)OCO2)S(=O)(=O)c1ccc(Cl)cc1,-2,-5,15,0,100,2,·
Cc1cc(=O)[nH]c(-n2nc(C)cc2C)n1,5,-1,94*,·,98,6,15
O=C1Nc2ccccc2O/C1=C\c1c(F)cccc1Cl,1,-3,49,0,99,-5,-18

# Screening data from PubChem.
